NR2E3 ag-1: NR2E3 (human) agonism; 320,000 compounds, 0.12% hits; Q9Y5X4; AID 2300; GST-NR2E3/biotin-RetCOR TR-FRET, 1536-well; inhibition of corepressor binding, % at 4.78 µM;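 active means percent inhibition above the cutoff of mean plus 3 SD of all tested compounds, set per screening campaign, cut at about 20% in these data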;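 further: 0% = DMSO wells and 100% = biotin wells as full block of FRET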
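System: GST-tagged NR2E3 plus biotinylated RetCOR corepressor; Buffer or medium: pH 7.5 Tris-based buffer; Probe or stimulus: RetCOR corepressor, biotinylated, 7 nM; Doses: compound at 4.8 µM, single dose; Schedule: 5 h incubation at 4 °C; Technique: time-resolved FRET; Evaluation: percent inhibition of TR-FRET ratio; Replication: one well per compound, singlicate testing.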
CHT inh: human CHT choline transport inhibition | B-score at 10 µM | 310,000 compounds, 0.86% hits | CHT-expressing cells, membrane potential dye, choline response; active compounds read low | Q9GZV3 | AID 488975;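 active means B-score over 3 SD under the library average, and starting fluorescence ratio not unusually high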;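 further: choline stimulus applied at its EC90 after an EC20 pre-addition; B-score computed on integrated fluorescence ratio after choline addition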
Target sequence (Q9GZV3 whole entry, looked up): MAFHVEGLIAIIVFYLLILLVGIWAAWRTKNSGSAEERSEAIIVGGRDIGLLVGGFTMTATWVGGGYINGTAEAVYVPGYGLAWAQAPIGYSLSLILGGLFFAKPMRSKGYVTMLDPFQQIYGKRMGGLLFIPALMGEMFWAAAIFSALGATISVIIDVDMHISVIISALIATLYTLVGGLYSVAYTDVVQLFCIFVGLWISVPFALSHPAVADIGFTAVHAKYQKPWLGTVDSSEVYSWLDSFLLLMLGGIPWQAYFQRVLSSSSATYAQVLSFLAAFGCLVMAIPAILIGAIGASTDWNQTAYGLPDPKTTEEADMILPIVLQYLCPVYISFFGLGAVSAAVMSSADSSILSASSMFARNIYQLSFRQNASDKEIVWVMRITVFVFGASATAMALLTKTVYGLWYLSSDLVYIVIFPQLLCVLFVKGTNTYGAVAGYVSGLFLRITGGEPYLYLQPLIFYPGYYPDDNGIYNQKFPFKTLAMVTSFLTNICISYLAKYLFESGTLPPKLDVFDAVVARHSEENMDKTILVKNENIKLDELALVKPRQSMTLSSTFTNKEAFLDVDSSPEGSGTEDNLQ
GalR3 antag: human GalR3 antagonism | AID 651719 | O60755 | inhibition, % at 3 µM | HEK293 GalR3-CNG cAMP membrane potential fluorescence; galR3 body fused to GalR1 C-terminus | 360,000 compounds, 0.44% hits;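 active means inhibition above the screen-wide average plus 3 SD, cut at about 13% in these data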;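 further: forskolin and galanin both at EC90 stimulate the cells; cAMP rise reported by CNG channel membrane potential dye signal; 0% = forskolin plus galanin with DMSO and 100% = forskolin alone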
CHT PAM: human CHT allosteric activation; Q9GZV3; CHT-expressing cells, membrane potential dye, choline EC20; active compounds read high; LV-AA mutant CHT in HEK293 cells; B-score at 10 µM; 310,000 compounds, 0.49% hits;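 active means initial fluorescence not abnormally high and integrated response B-score, plate-corrected, over 3 SD above library mean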
NR2E3 ag-2: activates human NR2E3 receptor; Q9Y5X4; CHO-S Gal4-NCOR/VP16-NR2E3 two-hybrid, luciferase; inhibition of corepressor binding, % at 3.98 µM; 360,000 compounds, 0.35% hits;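 active means inhibition above the mean of all tested compounds plus 3 SD, cut at about 70% in these data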;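 further: 0% = DMSO with NR2E3 transfected cells and 100% = cells lacking NR2E3 construct; higher means lower luciferase signal from less NR2E3 corepressor binding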
COUP-TFII inh: blocks human COUP-TFII nuclear receptor | inhibition, % at 8.6 µM | 370,000 compounds, 0.7% hits | HEK293T NGFI-A luciferase reporter, luminescence;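 active means inhibition above a per-plate cutoff, mean inhibition of test wells between control levels plus 3 SD, cut at about 38% in these data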;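 further: cells cotransfected with COUP-TFII expression vector driving the NGFI-A reporter; 0% = median of COUP-TF2 test wells and 100% = reporter-only cells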
NR2E3 agonist cf: NR2E3 (human) agonism, confirmation | cell-free NR2E3 corepressor release, TR-FRET, 5 h | AID 2379 | activation (reported as inhibition), % at 3.98 µM | shares compounds with NR2E3 ag-1 | 360 compounds, 39% hits; in the data active means activation above about 20%
PPARg-NCOR2 ag: PPARg-NCOR2 interaction agonism, NR2E3 counter-screen. shares compounds with NR2E3 ag-1. TR-FRET PPARg-NCOR2 coregulator interaction, biochemical. inhibition, % at 3.98 µM. 360 compounds, 45% hits; in the data active means inhibition above about 20%;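 further: 0% = DMSO vehicle and 100% = wells without protein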
Active calls of the source: *; i = inactive; / = not tested or not shown. In the library only some 2.3% were active in any assay of this set; here they are far more common.

SMILES | NR2E3 ag-1 | CHT inh | GalR3 antag | CHT PAM | NR2E3 ag-2 | COUP-TFII inh | NR2E3 agonist cf | PPARg-NCOR2 ag
CCOc1cccc(C(=O)NC2CCCCC2)c1 | 1.1 | i | -8.6 | i | -73.2 | -11.5 | / | /
O=C(CSc1nc2ccccc2c(=O)n1Cc1ccco1)NCc1ccccc1 | -1.0 | i | -1.1 | i | 2.9 | -16.6 | / | /
CN1C(=CC=C2C=C(I)C(=O)C(I)=C2)C(C)(C)c2ccccc21 | / | / | -1.7 | / | -16.7 | 5.8 | / | /
C[C@H](O)[C@@H]1CN2CCc3ccc(N4CCOCC4)cc3[C@@H]2C[C@@H]1N(C)C(=O)c1ccccc1F | / | / | / | / | / | 18.0 | / | /
O=C(C1=C(O)C(=O)N(CCCN2CCOCC2)C1c1ccc(Cl)cc1)c1cc2ccccc2o1 (stereo not given) | 29.6* | i | -7.9 | i | / | 9.3 | 27.9* | 20.9*
Cc1ccc(-n2c(=S)[nH]c3c(oc4ccccc43)c2=O)cc1C | 42.7* | i | -2.9 | i | -26.2 | 0.4 | 35.2* | 32.7*
Cc1ccccc1NC(=O)c1sc2nc(N3CCOCC3)c3c(c2c1N)CCCC3 | 23.3* | i | 3.4 | i | -88.9 | -16.0 | -9.8 | 3.3
O=c1c2oc3ccccc3c2[nH]c(=S)n1-c1ccc(F)cc1 | 44.0* | i | -2.1 | i | 8.1 | 15.5 | 32.3* | 24.3*
Cc1ccc(N2CSC3=C(C#N)C(c4cccs4)CC(=O)N3C2)cc1 (stereo not given) | 24.1* | i | / | i | -30.2 | -7.4 | -5.5 | 9.2
CCCOc1ccc(C2C(C(=O)c3cc4ccccc4o3)=C(O)C(=O)N2c2cc(C)on2)cc1 (stereo not given) | 14.6 | i | -1.0 | i | -19.6 | -28.9 | / | /
CCCCC(=O)Nc1ncc(Br)s1 | 32.4* | i | / | i | 15.6 | / | -2.1 | -3.8
O=C(O)C1CCN(c2nc(-c3ccccc3)c3cc(Br)ccc3n2)CC1 | 20.9* | i | -11.8 | i | -59.2 | 19.4 | 23.7* | 25.0*
CCC(C)Nc1nc(-c2cccc(OC)c2O)nc2ccccc12 (stereo not given) | 0.1 | i | -6.4 | i | -15.0 | 5.6 | / | /
Nn1c(SCC(=O)NC2CCCCC2)nnc1-c1cc(-c2ccc(F)cc2)n[nH]1 | / | / | / | / | / | 4.5 | / | /
O=C(CSc1nccn1-c1ccccc1)NO | 0.0 | i | -0.6 | i | 2.2 | -1.8 | / | /
O=C(Oc1coc(CSc2ncccn2)cc1=O)c1ccc([N+](=O)[O-])cc1 | / | / | / | / | / | 11.8 | / | /
CC(C)(C)c1cc(=O)n(-c2ccccc2)[nH]1 | 29.3* | i | -6.3 | i | 6.7 | 15.6 | -4.4 | 1.2
CCOc1ccc(CCNC(=O)c2cc3ccsc3n2C)cc1OC | / | / | / | / | / | 10.0 | / | /
O=C(NCC1CCCO1)c1cnn2c1NC(c1ccccc1)CC2C(F)(F)F (stereo not given) | 4.3 | i | 5.7 | i | 0.3 | 12.4 | / | /
O=C(C1=C(O)C(=O)N(CCN2CCOCC2)C1c1ccc(Cl)cc1)c1cc2ccccc2o1 (stereo not given) | 20.0* | i | -2.3 | i | -16.7 | -1.4 | 25.7* | 23.3*
COc1cccc(OCc2nc3ncc(Br)cc3[nH]2)c1 | 20.1* | i | 7.6 | i | -108.4 | -43.0 | 11.2 | 25.9*
Cc1ccc(NC(=S)N/N=C2\CCCCC2C)cc1 (stereo not given) | 3.1 | i | -4.7 | i | -70.3 | -4.0 | / | /
Cc1ccc(C(=O)C2=C(O)C(=O)N(c3ncccn3)C2c2ccc(Cl)cc2)o1 (stereo not given) | 26.3* | i | -2.6 | i | 5.4 | 6.0 | 18.9 | 14.6
Cc1cc(/C=C2\SC(=O)N(C)C2=O)c(C)n1-c1ccc(S(N)(=O)=O)cc1 | 2.1 | i | -10.3 | i | -6.5 | -13.3 | / | /
CCC(Sc1nc(-c2ccccc2)c(C#N)c(=O)[nH]1)C(=O)Nc1cc(C)on1 (stereo not given) | 26.9* | i | -1.9 | i | -11.7 | 5.4 | 20.4* | 41.5*
SMILES | NR2E3 ag-1 | CHT inh | GalR3 antag | CHT PAM | NR2E3 ag-2 | COUP-TFII inh | NR2E3 agonist cf | PPARg-NCOR2 ag
COc1ccc(/C=C/C(=O)c2ccc3c(c2)OCO3)cc1OC | 0.9 | / | -7.0 | / | -10.3 | -14.3 | / | /
Cc1c(O)ccc2c(-c3ccccc3)cc(=O)oc12 | 2.4 | i | -7.6 | i | 27.0 | 5.8 | / | /
Cc1ccccc1Nc1cc2ccccc2c(=O)[nH]1 | 24.6* | i | / | i | 13.3 | / | 15.6 | 9.8
CC(OC(=O)CCC(=O)c1ccc(Cl)s1)C(=O)NC1(C#N)CCCCC1 (stereo not given) | 24.4* | / | -1.9 | / | -21.9 | -10.6 | -8.8 | -3.2
CC1(C)Cc2c(c(-c3ccccc3)nc3sc4c(=O)[nH]c(=S)[nH]c4c23)CO1 | 20.0* | i | / | i | / | / | 19.0 | 11.5
Cc1cccc(Oc2ccc(NC(=O)c3ccccc3C(=O)O)cc2)c1C | -3.2 | i | -3.7 | i | -2.8 | 24.8 | / | /
COc1ccccc1C=NNC(=O)CSc1nc2ccccc2n1Cc1ccc(Cl)cc1 | / | / | / | / | / | 10.8 | / | /
O=C(O)c1ccc2c(c1)C1C=CCC1C(c1ccncc1)N2 (stereo not given) | 22.8* | i | 1.9 | i | -37.6 | 0.4 | 18.2 | -7.1
O=C(CSc1nc2ccccc2c(=O)n1-c1ccccc1Cl)Nc1cccc(S(=O)(=O)N2CCOCC2)c1 | 25.2* | i | -0.8 | i | -6.8 | -10.8 | -5.7 | -7.7
O=C(CSc1nc2ccccc2c(=O)n1Cc1ccccc1)NCc1ccco1 | 30.9* | i | -7.8 | i | -11.3 | 1.8 | 4.5 | 11.9
COCCN=C1S/C(=C\c2cc(C)n(-c3ccc(F)cc3F)c2C)C(=O)N1C | / | / | / | / | / | 2.8 | / | /
Cc1ccc(C(=O)C2=C(O)C(=O)N(Cc3ccccc3)C2c2cccnc2)o1 (stereo not given) | 39.8* | i | / | i | -58.5 | / | 4.8 | 12.2
Cc1nc(N2CCN(C(=O)C3CCCCC3)CC2)c2c3c(sc2n1)CCCC3 | / | / | / | / | / | 20.5 | / | /
Cc1ccc(NC(=S)Nc2nc(CC(=O)Nc3ccccc3)cs2)cc1 | 20.4* | i | -4.4 | i | -12.7 | -16.4 | 13.4 | 13.3
C=CCN1C(=O)[C@@H](CC(=O)NCCC(C)C)[C@]2(C(=O)OCC)CCCCC/C=C/12 | / | / | / | / | / | 10.0 | / | /
Cc1cc(NC(=O)c2ccc(Cn3nc(C)c(Br)c3C)o2)no1 | 7.6 | i | -3.7 | i | -0.4 | 1.0 | / | /
